Screening results as filed in PubChem BioAssay.
Rows were chosen to be rich in hits. Some 11% of all compounds tested hit in one or more screens of this group.
D1 mod: allosterically modulates the human D1 dopamine receptor. P21728. HEK293 D1, CRE-luciferase, dopamine EC30 potentiation; actives deviate in either direction. B-score at 10 µM. hit rate 5.9% among 58,000. AID 641;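 active = luminescence count or its row- and column-corrected plate score outside the 99.7% band of the plate's sample wells, on either side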
M1 agonist: agonists of M1 muscarinic receptor | AID 626 | B-score at 10 µM | CHO-M1 cells, Fluo-4 calcium fluorescence, agonist mode; hits give high values | hit rate 3% among 64,000;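 active = fluorescence rise, raw or as B-score row- and column-corrected plate score, outside the 99.7% band of its plate's samples, either direction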
S1P1 ag pot: S1P1 (human) agonism or agonism potentiation; P21453; S1P1 CRE-bla cells, forskolin, beta-lactamase FRET, potentiator mode; S1P1 agonist co-added at EC20, 2 nM; 100% = saturating reference agonist, 0% = basal; activation, % at 9.5 µM; hit rate 0.57% among 56,000;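 active = activation above a cutoff set at the mean activation of all tested compounds plus 3 SD, cut at about 54% in these data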;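 note: forskolin at 4 µM as EC80 and the EC20 agonist is SEW2871; 100% = SEW2871 at its EC100 plus forskolin at EC80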
Target sequence (P21453 whole entry, looked up): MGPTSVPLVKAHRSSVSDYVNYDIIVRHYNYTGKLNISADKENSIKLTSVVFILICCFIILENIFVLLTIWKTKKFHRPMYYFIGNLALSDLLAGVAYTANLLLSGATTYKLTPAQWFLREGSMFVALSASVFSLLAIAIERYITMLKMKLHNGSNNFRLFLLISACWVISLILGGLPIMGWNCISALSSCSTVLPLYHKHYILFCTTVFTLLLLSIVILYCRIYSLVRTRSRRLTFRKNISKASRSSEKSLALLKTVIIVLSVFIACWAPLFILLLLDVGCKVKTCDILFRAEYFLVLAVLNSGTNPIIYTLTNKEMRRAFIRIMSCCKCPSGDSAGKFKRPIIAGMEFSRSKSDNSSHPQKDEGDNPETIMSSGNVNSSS
S1P3 agonist: activates the human S1P3 receptor. Q99500. S1P3 NFAT-BLA reporter cells, agonism, FRET ratio; relative to 1 µM S1P, basal subtracted. activation, % at 4.5 µM. hit rate 0.1% among 60,000. AID 373;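 active = activation above the screen-wide mean plus 3 SD, cut at about 4.5% in these data, passing the limit was not always enough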
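material = human S1P3 NFAT-BLA reporter CHO cells | schedule = 4 h compound at 37 °C, 2 h substrate at RT | measured by = fluorescent BLA substrate, ex 405 nm, em 460/535 nm ratio | controls = 1 µM S1P reference | replication = primary once, confirmation triplicate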
M1 antagonist: M1 muscarinic receptor (rat) antagonism; B-score at 10 µM; hit rate 3.4% among 64,000; CHO-M1 cells, Fluo-4 calcium, ACh EC80 antagonist mode; hits give low values; P08482;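 active = calcium fluorescence response, raw or row-and-column corrected B-score, differing from the plate sample mean either way at a set confidence level, mostly lower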
M1 antag conf: confirmation of rat M1 muscarinic receptor antagonists | hit rate 43% among 1,700 | CHO-M1 cells, Fluo-4 calcium, ACh EC80 antagonism; hits give low values | calcium response (max-min fluorescence) at 10 µM | shares compounds with M1 antagonist;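 active = calcium response below the same-plate mean of wells given acetylcholine alone at its 80%-effect dose, minus 3 SD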;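 note: raw fluorescence intensity difference in arbitrary instrument units and not normalized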
mGluR4 antag: selectivity test for M1 antagonists: human mGluR4 receptor; shares compounds with M1 antagonist; CHO-mGluR4 calcium flux, Fluo-4 fluorescence, glutamate EC80; hits give low values; fluorescence response (max-min) at 10 µM; hit rate 0.9% among 1,700; AID 678;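 active = fluorescence response below the plate's average for near-maximal glutamate wells, less 3 SD of those wells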;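 note: raw unnormalized fluorescence span taken in the window right after glutamate addition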
The depositor's hits bear a star.

Screening COc1cc2c(cc1OC)C(C)N(C(=O)CCN1C(=O)C3C4C=CC(C4)C3C1=O)CC2 (centres undefined) returned D1 mod -0.34, M1 agonist 0.27, S1P1 ag pot -21, S1P3 agonist -1 and M1 antagonist -0.026.
`Cc1cc(C(=O)CSc2nnnn2C)c(C)n1-c1ccc2c(c1)OCCO2` gave D1 mod 0.83, M1 agonist -0.89, S1P1 ag pot 3, S1P3 agonist 0, M1 antagonist -2.8*, M1 antag conf 435* and mGluR4 antag 297.
Screening O=C(COc1ccccc1Cl)NC(=O)NC1CCCC1 returned D1 mod -0.17, M1 agonist -0.27, S1P1 ag pot 43, S1P3 agonist -1, M1 antagonist -8.7*, M1 antag conf 233* and mGluR4 antag 267.
COc1ccc(N2CCN(C(=O)CNC(=O)Cn3c(C)cc4ccccc4c3=O)CC2)cc1 was read as D1 mod -0.3, M1 agonist -0.86, S1P1 ag pot -2, S1P3 agonist 0, M1 antagonist -2.4*, M1 antag conf 642 and mGluR4 antag 245.
For Cc1ccc(N(CC(=O)Nc2ccc3c(c2)OCCO3)S(=O)(=O)c2c(C)noc2C)cc1 the results were D1 mod -1.3, M1 agonist 1.3, S1P1 ag pot 7, S1P3 agonist 0, M1 antagonist -3*, M1 antag conf 529 and mGluR4 antag 219.
CCc1ccc(CNC(=O)CN2C(=O)COc3ccccc32)cc1 was read as D1 mod 0.21, M1 agonist -0.79, S1P1 ag pot -12, S1P3 agonist 0 and M1 antagonist -0.34.
Screening N#Cc1ccccc1OCC(=O)Nc1c(C(=O)C2CC2)oc2ccccc12 returned D1 mod 1.5, M1 agonist -0.011, S1P1 ag pot 12, S1P3 agonist 1 and M1 antagonist 0.048.
For COc1ccc(-c2oc3ncn(CCN4CCOCC4)c(=N)c3c2-c2ccc(OC)cc2)cc1 the results were D1 mod 1.7, M1 agonist -0.17, S1P1 ag pot -28, S1P3 agonist 0, M1 antagonist -11*, M1 antag conf 261* and mGluR4 antag 264.
Screening CC(=O)Nc1ccc(NC(=O)Cn2cnc3c(cnn3C(C)(C)C)c2=O)cc1 returned D1 mod 0.44, M1 agonist -0.48, S1P1 ag pot 5, S1P3 agonist -1 and M1 antagonist 1.2.
O=C(NCCN1CCOCC1)C1CCC(=O)N1C1CCCCC1 (centres undefined) was read as D1 mod -0.51, M1 agonist 1.2, S1P1 ag pot -12, S1P3 agonist 0, M1 antagonist -1.4*, M1 antag conf 457 and mGluR4 antag 188.
For CS(=O)(=O)c1ccc2nc(NC(=O)CN3CCN(Cc4ccccc4)CC3)sc2c1 the results were D1 mod -0.87, M1 agonist -0.79, S1P1 ag pot -14, S1P3 agonist 0, M1 antagonist -2.5*, M1 antag conf 567 and mGluR4 antag 232.
Screening COc1cccc(C(=O)Nc2cc(=O)n(C)c(=O)n2C)c1OC returned D1 mod -0.28, M1 agonist -0.46, S1P1 ag pot -16, S1P3 agonist -1, M1 antagonist -3.8*, M1 antag conf 651 and mGluR4 antag 238.
For Cc1cc(-c2ccccc2)c2c3c(cn2n1)c(=O)n(C)c(=O)n3C the results were D1 mod 3.9, M1 agonist -0.43, S1P3 agonist -1 and M1 antagonist 1.4.
Screening CN(C)CCSc1nc(N)c2c3c(sc2n1)CN(C)CC3 returned D1 mod -0.2, M1 agonist -0.37, M1 antagonist -6.2*, M1 antag conf 545* and mGluR4 antag 195.
Screening COc1cc(C(=O)Nc2nc3ccc(S(=O)(=O)N4CCOCC4)cc3s2)cc(OC)c1OC returned D1 mod -2.6, M1 agonist 1.8, S1P3 agonist 0 and M1 antagonist -0.43.
`CCOC(=O)c1c(NC(=O)c2nc3n(n2)C(C(F)F)CC(C)N3)sc2c1CCCC2` (centres undefined) gave D1 mod 2, M1 agonist 0.43, S1P1 ag pot -50, S1P3 agonist -1, M1 antagonist -5.7*, M1 antag conf 647 and mGluR4 antag 238.
For O=C(OC(C(=O)NCC1CCCO1)c1ccccn1)c1cccs1 (centres undefined) the results were D1 mod 0.042, M1 agonist -0.46 and M1 antagonist -0.037.
CN(C)c1nc(-c2ccccc2)c2cnn(Cc3ccccc3)c2n1 was read as D1 mod -0.57, M1 agonist 0.06, S1P1 ag pot -24, S1P3 agonist -1 and M1 antagonist -0.51.
`Cc1ccc(C2c3sc(=O)[nH]c3SC3C(=O)NC(=O)C32)cc1` (centres undefined) gave D1 mod -1.7, M1 agonist 0.14, S1P1 ag pot 20, S1P3 agonist 0 and M1 antagonist 0.26.
`CC(C)Cn1c(=O)c(C2=NS(=O)(=O)c3ccccc3N2)c(O)c2ccccc21` gave D1 mod -1.2, M1 agonist 0.016, S1P1 ag pot 28, S1P3 agonist -2 and M1 antagonist 0.43.
CCOC(=O)c1ccc(NC(=O)CCC(CC)C(=O)O)cc1 (centres undefined) was read as M1 agonist -0.99, S1P1 ag pot 6, S1P3 agonist -3 and M1 antagonist 0.25.
`COc1ccc(C(=O)N2CCN(C(=O)Cc3ccccc3)CC2)cc1OC` gave D1 mod -0.0051, M1 agonist -0.56, S1P1 ag pot -1, S1P3 agonist 0, M1 antagonist -3.7*, M1 antag conf 519 and mGluR4 antag 181.
Screening Fc1ccc(N2CCN(C(c3cccs3)c3nnnn3C3CCCC3)CC2)cc1 (centres undefined) returned D1 mod 0.27, M1 agonist 1.8, S1P1 ag pot -1, S1P3 agonist 0 and M1 antagonist 0.15.
For CCN1CCN(c2ccc(NC(=O)COc3ccccc3Cl)cc2)CC1 the results were D1 mod -5*, M1 agonist 0.0017, S1P1 ag pot -17, S1P3 agonist -1, M1 antagonist -9*, M1 antag conf 322* and mGluR4 antag 168.
For Cc1ccc(C(=O)NCCCn2ccnc2)o1 the results were D1 mod 0.3, M1 agonist 0.04, S1P1 ag pot -6, S1P3 agonist -1 and M1 antagonist 0.86.
`COC(=O)c1sc(S(=O)(=O)N2CCCCC2)c(C(=O)OC)c1C` gave D1 mod -1.2, M1 agonist -0.044, S1P1 ag pot -2, S1P3 agonist -1, M1 antagonist -4.5*, M1 antag conf 248* and mGluR4 antag 200.
